From ChEMBL document CHEMBL1124223, “1-Substituted 7-[3-[(ethylamino)methyl]-1-pyrrolidinyl]-6,8- difluoro-1,4-dihydro-4-oxo-3-quinolinecarboxylic acids. New quantitative structure-activity relationships at N1 for the quinolone antibacterials” (1988)
In brackets after ≈: the same amount, converted by molar mass.

Experiments:
Escherichia coli [1] = experiment: Minimum inhibitory concentration against Escherichia coli (H560); format: functional
Procedure, shortened: (§1)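 MICs were determined by standard microtitration against a panel of 11 bacterial strains. Aqueous stock solutions were prepared with 0.1 N sodium or potassium hydroxide.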

Pseudomonas aeruginosa = experiment: Minimum inhibitory concentration against Pseudomonas aeruginosa. (UI-18); format: functional; procedure, shortened: as §1
Klebsiella pneumoniae = experiment: Minimum inhibitory concentration against Klebsiella pneumoniae (MGH-2); format: functional; procedure, shortened: as §1
Staphylococcus aureus [2] = experiment: Minimum inhibitory concentration against Staphylococcus aureus (H-228).; format: functional; procedure, shortened: as §1
Enterobacter = experiment: Minimum inhibitory concentration against gram-negative enterobacteriaceae.; format: functional
Procedure, shortened: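 This value is the geometric mean of microtitration MICs for the Gram-negative Enterobacteriaceae strains in the 11-organism panel. Aqueous stocks were prepared in 0.1 N sodium or potassium hydroxide.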

Enterobacter cloacae = experiment: Minimum inhibitory concentration against Enterobacter cloacae. (MA2446).; format: functional
Streptococcus pneumoniae = experiment: Minimum inhibitory concentration against Streptococcus pneumoniae (SV-1).; format: functional; procedure, shortened: as §1
Staphylococcus aureus [3] = experiment: Minimum inhibitory concentration against Staphylococcus aureus (UC76).; format: functional; procedure, shortened: as §1
[4] = biological target: DNA gyrase (Escherichia coli) (UniProt P0AES6+P0AES4); experiment: Concentration required for 50% inhibition of gyrase.; format: protein-complex assay
Procedure, shortened: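 DNA gyrase inhibition: the drug concentration (µg/mL) giving 50% inhibition (I50) was recorded, along with the lowest concentration inducing gyrase-mediated DNA cleavage. Data come from duplicate experiments with ±50% reproducibility.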

Enterococcus faecalis = experiment: Minimum inhibitory concentration against Streptococcus faecalis (MGH-2).; format: functional; procedure, shortened: as §1
Streptococcus pyogenes = experiment: Minimum inhibitory concentration against Streptococcus pyogenes (C203).; format: functional; procedure, shortened: as §1
Providencia rettgeri = experiment: Minimum inhibitory concentration against Providencia rettgeri. (M1771); format: functional; procedure, shortened: as §1
Escherichia coli [5] = experiment: Minimum inhibitory concentration against Escherichia coli (vogel); format: functional; procedure, shortened: as §1
Mus musculus [6] = experiment: In vivo activity against Pseudomonas aeruginosa (sc); format: functional; settings: read-out: PD50
Procedure, shortened: (§2)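 Median protective dose (PD50, mg/kg) measured in acute, lethal, systemic infections in female Charles River CD-1 mice. A single dose of compound was given at the time of bacterial challenge. Aqueous stock solutions were made with 0.1 N sodium or potassium hydroxide.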

Mus musculus [7] = experiment: In vivo activity against Streptococcus pneumoniae (sc); format: functional; settings: read-out: PD50; procedure, shortened: as §2
Mus musculus [8] = experiment: In vivo activity against Streptococcus pyogenes (po); format: functional; settings: read-out: PD50; procedure, shortened: as §2
Mus musculus [9] = experiment: In vivo activity against Streptococcus pyogenes (sc); format: functional; settings: read-out: PD50; procedure, shortened: as §2
Mus musculus [10] = experiment: In vivo activity against Escherichia coli (po); format: functional; settings: read-out: PD50; procedure, shortened: as §2
Mus musculus [11] = experiment: In vivo activity against Pseudomonas aeruginosa (po); format: functional; settings: read-out: PD50; procedure, shortened: as §2
Mus musculus [12] = experiment: In vivo activity against Streptococcus pneumoniae (po); format: functional; settings: read-out: PD50; procedure, shortened: as §2
Mus musculus [13] = experiment: In vivo activity against Escherichia coli (sc); format: functional; settings: read-out: PD50; procedure, shortened: as §2

| SMILES | MIC (Escherichia coli [1]) | MIC (Pseudomonas aeruginosa) | MIC (Klebsiella pneumoniae) | MIC (Staphylococcus aureus [2]) | MIC (Enterobacter) | MIC (Enterobacter cloacae) | MIC (Streptococcus pneumoniae) | MIC (Staphylococcus aureus [3]) | IC50 [4] | MIC (Enterococcus faecalis) | MIC (Streptococcus pyogenes) | MIC (Providencia rettgeri) | MIC (Escherichia coli [5]) | further results |
| --- | --- | --- | --- | --- | --- | --- | --- | --- | --- | --- | --- | --- | --- | --- |
| CCNCC1CCN(c2c(F)cc3c(=O)c(C(=O)O)cn(C4CCCCC4)c3c2F)C1 (stereo not drawn) | 3.1 µg/mL (≈ 7.15 µM) | > 100 µg/mL | 12.5 µg/mL (≈ 28.8 µM) | 6.3 µg/mL (≈ 14.5 µM) | 16.5 µg/mL (≈ 38.1 µM) | 25 µg/mL (≈ 57.7 µM) | 3.1 µg/mL (≈ 7.15 µM) | 3.1 µg/mL (≈ 7.15 µM) | 30 µg/mL (≈ 69.2 µM) | 6.3 µg/mL (≈ 14.5 µM) | 6.3 µg/mL (≈ 14.5 µM) | > 100 µg/mL | 6.3 µg/mL (≈ 14.5 µM) |  |
| CCNCC1CCN(c2c(F)cc3c(=O)c(C(=O)O)cn(-c4nccs4)c3c2F)C1 (stereo not drawn) | 3.1 µg/mL (≈ 7.14 µM) | 25 µg/mL (≈ 57.5 µM) | 3.1 µg/mL (≈ 7.14 µM) | 25 µg/mL (≈ 57.5 µM) | 3.14 µg/mL (≈ 7.23 µM) | 1.6 µg/mL (≈ 3.68 µM) | 12.5 µg/mL (≈ 28.8 µM) | 1.6 µg/mL (≈ 3.68 µM) | 30 µg/mL (≈ 69 µM) | 6.3 µg/mL (≈ 14.5 µM) | 6.3 µg/mL (≈ 14.5 µM) | 12.5 µg/mL (≈ 28.8 µM) | 1.6 µg/mL (≈ 3.68 µM) |  |
| CCNCC1CCN(c2c(F)cc3c(=O)c(C(=O)O)cn(CC4CC4)c3c2F)C1 (stereo not drawn) | 0.8 µg/mL (≈ 1.97 µM) | 25 µg/mL (≈ 61.7 µM) | 1.6 µg/mL (≈ 3.95 µM) | 0.2 µg/mL (≈ 0.493 µM) | 2.09 µg/mL (≈ 5.15 µM) | 3.1 µg/mL (≈ 7.65 µM) | 0.8 µg/mL (≈ 1.97 µM) | 0.1 µg/mL (≈ 0.247 µM) | 30 µg/mL (≈ 74 µM) | 0.8 µg/mL (≈ 1.97 µM) | 0.4 µg/mL (≈ 0.987 µM) | 12.5 µg/mL (≈ 30.8 µM) | 0.8 µg/mL (≈ 1.97 µM) |  |
| CCNCC1CCN(c2c(F)cc3c(=O)c(C(=O)O)cn(C4CC4)c3c2F)C1 (stereo not drawn) [PD-117558] | 0.013 µg/mL (≈ 0.0332 µM) | 0.4 µg/mL (≈ 1.02 µM) | 0.05 µg/mL (≈ 0.128 µM) | 0.05 µg/mL (≈ 0.128 µM) | 0.06 µg/mL (≈ 0.153 µM) | 0.1 µg/mL (≈ 0.255 µM) | 0.025 µg/mL (≈ 0.0639 µM) | 0.006 µg/mL (≈ 0.0153 µM) | 1.4 µg/mL (≈ 3.58 µM) | 0.025 µg/mL (≈ 0.0639 µM) | 0.025 µg/mL (≈ 0.0639 µM) | 0.2 µg/mL (≈ 0.511 µM) | 0.05 µg/mL (≈ 0.128 µM) | ED50 (Mus musculus [6]): 13 mg/kg; ED50 (Mus musculus [7]): 2 mg/kg; ED50 (Mus musculus [8]): 2 mg/kg; ED50 (Mus musculus [9]): 0.5 mg/kg; ED50 (Mus musculus [10]): 4 mg/kg; ED50 (Mus musculus [11]): 40 mg/kg; ED50 (Mus musculus [12]): 3 mg/kg; ED50 (Mus musculus [13]): 1 mg/kg |
| CCNCC1CCN(c2c(F)cc3c(=O)c(C(=O)O)cn(C4CC4C)c3c2F)C1 (stereo not drawn) | 0.8 µg/mL (≈ 1.97 µM) | 6.3 µg/mL (≈ 15.5 µM) | 1.6 µg/mL (≈ 3.95 µM) | 0.8 µg/mL (≈ 1.97 µM) | 1.59 µg/mL (≈ 3.92 µM) | 1.6 µg/mL (≈ 3.95 µM) | 0.8 µg/mL (≈ 1.97 µM) | 0.2 µg/mL (≈ 0.493 µM) | 13 µg/mL (≈ 32.1 µM) | 0.4 µg/mL (≈ 0.987 µM) | 0.8 µg/mL (≈ 1.97 µM) | 6.3 µg/mL (≈ 15.5 µM) | 0.8 µg/mL (≈ 1.97 µM) |  |
